Sampled rows, rich in hits. Any-hit rate of the full collection: about 1.9%.
MBD2 inh: inhibitors of MBD2 binding to methylated DNA, primary screen, biochemical, TR-FRET, DNA-binding domain, human. Methyl-CpG-binding domain protein 2 (Homo sapiens), Q9UBB5. MBD2 binding to methylated oligonucleotide. inhibition, % at 4.4 µM. 0.31% of 370,000 active; in the data active = inhibition above about 13%
Target sequence (Q9UBB5 whole entry, looked up, the tested form may be a part): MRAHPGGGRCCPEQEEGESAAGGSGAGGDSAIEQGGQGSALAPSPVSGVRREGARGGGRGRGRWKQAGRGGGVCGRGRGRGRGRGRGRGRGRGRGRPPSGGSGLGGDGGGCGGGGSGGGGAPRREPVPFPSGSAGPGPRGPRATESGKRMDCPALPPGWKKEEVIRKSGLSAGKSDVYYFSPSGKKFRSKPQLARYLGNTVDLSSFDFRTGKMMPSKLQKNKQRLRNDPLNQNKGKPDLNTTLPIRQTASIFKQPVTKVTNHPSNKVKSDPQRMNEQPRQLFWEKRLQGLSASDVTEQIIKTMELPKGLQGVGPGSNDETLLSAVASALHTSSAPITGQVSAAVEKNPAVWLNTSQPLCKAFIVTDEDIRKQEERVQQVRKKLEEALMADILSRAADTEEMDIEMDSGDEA
LEDGF integ inh: blockers of LEDGF/p75-dependent integrase strand transfer – biochemical, TR-FRET, high throughput, primary screen; HIV-1 integrase (with human LEDGF/p75); TR-FRET IN-LEDGF/p75 DNA integration, Eu/Cy5; inhibition, % at 3.7 µM; 0.64% of 370,000 active;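 active = inhibition above the screen-wide mean plus 3 SD, cut at about 13% in these data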;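 also: signal is the Cy5 over europium emission ratio at 671 and 618 nm; 0% = plate median of compound wells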
TDP2 absorb: human TDP2 enzyme inhibitors, primary screen, biochemical, epi absorbance, recombinant enzyme. Tyrosyl-DNA phosphodiesterase 2 (Homo sapiens), O95551. T5PNP hydrolysis, p-nitrophenol absorbance 415 nm. inhibition, % at 12.8 µM. 0.34% of 370,000 active. AID 720702, 2013;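 active = inhibition above the mean of all tested compounds plus 3 SD, set per campaign, cut at about 25% in these data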;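 also: 0% = DMSO with enzyme and 100% = buffer with substrate but no TDP2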
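test system = human TDP2 enzyme | input = TDP2 enzyme at 120 nM final | medium = 50 mM Tris-HCl pH 7.5 with Mg2+, KCl, DTT, BSA | also added = T5PNP substrate, 5 mM | times = 2 h at 37 °C | technique = epi absorbance | benchmarks = high control without enzyme, low control DMSO plus TDP2 | replication = each compound tested once, singlicate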
Casp6 inh: human caspase-6 inhibitors, primary screen, biochemical, VEID-R110 fluorescence, single point, set 2. AID 686996, 2013. inhibition, % at 12.5 µM. P55212. 0.53% of 350,000 active. purified caspase-6, Z-VEID-R110 cleavage fluorescence;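 active = mean inhibition across replicates at least about 35%, with every replicate also reaching that limit, limit read from the data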;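 also: 0% = median of neutral control wells and 100% = no fluorescence left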
Target sequence (P55212 24-179 limits assumed): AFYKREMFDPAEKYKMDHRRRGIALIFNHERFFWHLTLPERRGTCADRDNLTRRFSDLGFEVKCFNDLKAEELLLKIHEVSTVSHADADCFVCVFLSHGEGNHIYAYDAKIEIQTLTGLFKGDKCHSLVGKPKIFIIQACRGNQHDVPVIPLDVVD
Target sequence (P55212 194-293 limits assumed): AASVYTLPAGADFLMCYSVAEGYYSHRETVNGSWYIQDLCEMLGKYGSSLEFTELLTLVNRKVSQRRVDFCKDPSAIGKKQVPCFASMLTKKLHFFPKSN
UHRF1 binding: UHRF1 methylated DNA binding inhibitors, primary screen, counter-screen for MBD2 inhibitor project, biochemical, TR-FRET, human UHRF1, single concentration; UHRF1 binding to methylated oligo; inhibition, % at 4.4 µM; 0.75% of 370,000 active; in the data active = inhibition above about 21%;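 also: UHRF1 SRA domain binding a hemimethylated CpG hairpin DNA probe; 0% = median of test compound wells and 100% = reference inhibitor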
NSD2 HMT inh: NSD2 histone methyltransferase inhibitors, primary screen, biochemical, AlphaScreen, single concentration, set 2. NSD2 peptide methylation, 120 min. inhibition, % at 12.5 µM. 0.54% of 310,000 active. Histone-lysine N-methyltransferase NSD2 (Homo sapiens), O96028; in the data active = inhibition above about 50%
* marks the source's active call; other numbers are inactive results; x = no result given.

SMILES | MBD2 inh | LEDGF integ inh | TDP2 absorb | Casp6 inh | UHRF1 binding | NSD2 HMT inh
CCC(=O)N1CC[C@@H]2[C@H](CO)Nc3ccc(C#Cc4ccccc4)cc3[C@@H]21 | x | x | x | -2 | x | x
CCc1ccc(S(=O)(=O)/N=C2\C=C(NS(=O)(=O)c3ccccc3)C(=O)c3ccccc32)cc1 | -13 | 11 | 18 | 49* | -2 | 128*
COCC(=O)Nc1ccc2c(c1)[C@@H]1C[C@H](CC(=O)N3CCc4ccccc4C3)O[C@H](CO)[C@@H]1O2 | x | x | x | 0 | x | x
CC(C)(C)Cc1c(-c2ccc(Cl)cc2)nc2ccc(Br)cn12 | 1 | -1 | 0 | 0 | 11 | x
CSc1ccccc1C(=O)NCc1ccccc1C | 4 | -5 | -9 | -2 | 22* | -1
Clc1ccc(CNc2ncccn2)cc1 | 3 | -5 | -9 | -1 | 4 | -1
CC1CCCN(Cc2c(O)ccc3c2O/C(=C\c2ccco2)C3=O)C1 (stereo not drawn) | 6 | 29* | 13 | 10 | 14 | 23
CC(C)Cc1nnc(NC(=O)CCc2c[nH]c3ccccc23)s1 | 11 | -2 | -1 | 0 | 25* | x
C[C@H](CO)N1C[C@H](C)[C@H](CN(C)CC2CCOCC2)Oc2ncc(C#Cc3ccccc3)cc2C1=O | x | x | x | -2 | x | x
CC[C@@]1(C(=O)OC)N[C@H](CN(C)C(=O)Nc2ccc(F)cc2)[C@@H]2C(=O)N(C)C(=O)[C@@H]21 | 11 | -2 | 0 | 5 | 21* | x
COc1ccccc1-c1ccc(C2[C@H]3CNC[C@@H]2N3S(=O)(=O)c2ccccc2)cc1 (stereo partly drawn) | x | x | x | -2 | x | x
CCC(=O)Nc1ccc2c(c1)C(=O)N(C)C[C@@H](OC)[C@@H](C)CN(Cc1ccccc1F)[C@@H](C)CO2 | x | x | x | -2 | x | x
C[C@H]1CN([C@@H](C)CO)C(=O)c2cc(NC(=O)C3CCCCC3)ccc2O[C@@H]1CN(C)S(=O)(=O)c1ccc(Cl)cc1 | x | x | x | -2 | x | x
COc1ccc(NS(=O)(=O)c2c(C)[nH]c(C)c2C(=O)N2CCCCC2)cc1Cl | -5 | -2 | 11 | 0 | 2 | 5
CCCc1nc2ccc(C)cn2c1Cc1ccccc1 | 11 | 0 | 0 | 1 | 21 | x
COc1ccccc1C(=O)NCc1n[nH]c(=S)n1Cc1ccccc1 | 8 | -3 | 9 | 3 | 44* | -6
CNC(=O)CSc1nnc(-c2ccccc2)n1C | -3 | 1 | 1 | -1 | 31* | -1
COc1cc2c(cc1OC)C(=O)C(Br)CC2 (stereo not drawn) | x | x | x | x | x | 140*
C=CCOc1ccc(C(=O)N(Cc2ccc(N(C)C)cc2)C2CCS(=O)(=O)C2)cc1 (stereo not drawn) | 2 | -3 | 3 | x | 63* | 5
COc1cccc(C(=O)Oc2c(Br)cc(Br)cc2/C=N/NC(=O)c2cc(C)[nH]n2)c1 | 2 | -4 | -10 | -2 | 31* | x
CC(C)C[C@@H](CNCC(=O)[C@H](CC(C)C)NC(=O)c1[nH]cnc1C(=O)N[C@@H](C)CN)NC(=O)c1nc[nH]c1C(=O)N[C@@H](C)C(=O)O | 3 | 1 | 12 | 6 | 23* | x
O=C(COC(=O)c1cc(F)cc(F)c1)NCCCc1ccccc1 | 7 | 1 | 16 | -6 | 85* | 3
O=S(=O)(Nc1ccccc1)c1cccc2nsnc12 | -3 | -1 | 0 | 36* | 1 | -1
CO[C@H]1CN(C)C(=O)c2ccc(NC(=O)c3ccc(F)cc3)cc2OC[C@@H](C)N(C)C[C@@H]1C | x | x | x | -1 | x | x
COc1ccccc1CNC(=O)C[C@H]1C[C@H]2c3cc(NC(=O)c4cccnc4)ccc3O[C@H]2[C@H](CO)O1 | x | x | x | 1 | x | x
SMILES | MBD2 inh | LEDGF integ inh | TDP2 absorb | Casp6 inh | UHRF1 binding | NSD2 HMT inh
O=C(c1ccncc1)N1CC2(C1)[C@@H](c1ccccc1)[C@@H](CO)N2CC1CCOCC1 | x | x | x | -1 | x | x
CC(C)N1CCc2c(sc(NC(=O)Cc3ccccc3)c2C(N)=O)C1 | 7 | -2 | 0 | 0 | -1 | x
CCN(C(=O)COC(=O)/C=C/c1cnc2ccccc2n1)c1ccccc1 | -1 | -4 | -4 | -1 | 26* | x
CC(=O)OC[C@]1(OC(C)=O)C[C@@]23CC[C@H]4[C@@](C)(CCC[C@@]4(C)C(=O)O)[C@@H]2CC[C@@H]1C3 | -1 | 0 | -4 | 2 | -3 | x
COCOCCn1cc(CN2CCS(=O)(=O)N(Cc3ccc(-c4ccncc4)cc3)C(CC(C)C)C2=O)nn1 (stereo not drawn) | 5 | 1 | -4 | -1 | 24* | x
COc1ccc(C(CNC(=O)c2ccc(NS(=O)(=O)c3ccc4c(c3)OCCO4)cc2)N(C)C)cc1 (stereo not drawn) | -1 | 5 | -3 | 1 | 21* | 0
Cc1ccccc1CNC1CCC12CCC(c1ccccc1)CC2 (stereo not drawn) | 0 | 2 | -8 | x | 0 | -5
CO[C@@H]1CN(C)C(=O)c2cc(NC(=O)Nc3ccccc3)ccc2OC[C@H](C)N(C(C)=O)C[C@H]1C | x | x | x | -1 | x | x
CCC(=O)Nc1ccc(F)c(Cl)c1 | 1 | -1 | 4 | x | -3 | x
C/C=C/c1ccc([C@H]2[C@@H](CO)N(C(C)=O)[C@@H]2CNC(=O)c2ccncc2)cc1 | x | x | x | 1 | x | x
COc1ccc(NS(=O)(=O)c2cc(NC(=O)CCc3ccccc3)ccc2N2CCOCC2)cc1 | 6 | -1 | 5 | -1 | 31* | 0
C[C@@H]1CCCCO[C@@H](CN(C)C(=O)Cc2ccccc2)[C@H](C)CN([C@H](C)CO)C(=O)c2cc(NC(=O)c3ccncc3)ccc2O1 | x | x | x | 1 | x | x
Cn1c(SCC(=O)NC2CCCC2)nnc1-c1ccncc1 | -2 | 0 | -3 | x | 1 | -4
C[C@H](CO)N1C[C@H](C)[C@H](CN(C)C(=O)CCCN(C)C)OCCCC[C@H](C)Oc2ccc(NS(C)(=O)=O)cc2C1=O | x | x | x | -3 | x | x
C[C@@H]1CCCCO[C@H](CN(C)C(=O)CCC(F)(F)F)[C@H](C)CN([C@H](C)CO)C(=O)c2cc(NC(=O)CCC(F)(F)F)ccc2O1 | x | x | x | -2 | x | x
Cc1ccc(C2CC(=O)C=C(NCc3ccccc3)C2)cc1 (stereo not drawn) | -4 | 0 | 4 | -1 | 36* | 1
COc1ccc(N2CCN(C(=O)CN(c3ccc(OC)cc3)S(=O)(=O)c3ccccc3)CC2)cc1 | 8 | 6 | 14 | 0 | 31* | 3

From PubChem BioAssay
